Data reported in ChEMBL document CHEMBL1122278, “Gastric antisecretory 9H-xanthen-9-amines” (1983).

Assays:
Rattus norvegicus [1] = experiment: Gastric antisecretory activity in pylorus-ligated rat at a concentration of 50 mg/kg perorally, expressed as increase in mean pH.; assay type: functional; details: route oral
How it was run: (§1)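 Male Carworth Farms rats (270–360 g), fasted 18 h with water; compound in PEG 200 by gavage 1 h before pylorus ligation under ether. Killed 2 h after ligation; juice centrifuged, volume and pH measured, supernatant titrated with NaOH to pH 7.4, output = volume × titre. Mean of six to seven animals against controls.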

Rattus norvegicus [2] = experiment: Antisecretory activity in PLR after pre-incubation in gastric juice at pH 1.0 for 2 min at 15 mg/kg dose, measured as acid output; assay type: functional
How it was run: (§2)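 Male Carworth Farms rats (270–360 g), fasted 18 h with water, pylorus ligated under ether. Compound in PEG 200 (80 mg/mL) added to gastric juice from separate 4-h ligated rats (stored frozen) at 7.5 mg/mL, juice neutralized with 1.0 N NaOH before or after addition, or left untreated (pH 1.0). Given intraduodenally right after ligation. Juice collected 2 h later; volume, titre (NaOH to pH 7.4), output = volume × titre.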

Canis familiaris [3] = experiment: Effect on pentagastrin-induced acid secretion in gastric fistula dogs, at 1 mg/kg, iv for 2 h; assay type: functional, Canis lupus familiaris, Stomach
How it was run: (§3)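 Four chronic gastric fistula dogs (11.2–16.2 kg), fasted 24 h, saline infused via saphenous vein, then pentagastrin 8 (μg/kg)/h for maximal stimulation. After 1 h acid plateau, compound given 1 mg/kg iv in PEG 200. Juice collected at 15-min intervals and centrifuged; titratable acid output from volume × titre, as mean ± SE, equivalents per hour.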

Rattus norvegicus [4] = experiment: Effect of intraduodenal administration of compound on acid secretion inhibition in the PLR; Value ranges from 1.4-7.8; assay type: functional
Rattus norvegicus [5] = experiment: Antisecretory activity in PLR after pre-incubation in gastric juice at pH 1.0 for 60 min at 15 mg/kg dose, measured as acid output; assay type: functional; how it was run: as §2
Rattus norvegicus [6] = experiment: Antisecretory activity in PLR after pre-incubation in gastric juice at pH 1.0 for 30 min at 15 mg/kg dose, measured as acid titreated; assay type: functional; how it was run: as §2
Rattus norvegicus [7] = experiment: Effect of intravenous administration of compound on acid secretion inhibition in the PLR; Value ranges from 0.9-5.3; assay type: functional
How it was run: (§4)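 Male Carworth Farms rats (270–360 g), fasted 18 h, pylorus ligated under ether; compound in PEG 200 given intravenously at ligation, six rats per group. Gastric contents taken 2 h after ligation, centrifuged, titrated with NaOH to pH 7.4; output = volume × titre.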

Rattus norvegicus [8] = experiment: Effect of intravenous administration of compound on acid secretion inhibition in the PLR; Value ranges from 0.3-2.7; assay type: functional; how it was run: as §4
Rattus norvegicus [9] = experiment: Antisecretory activity in PLR after pre-incubation in gastric juice at pH 1.0 for 30 min at 15 mg/kg dose, measured as volume
Rattus norvegicus [10] = experiment: Antisecretory activity in PLR after pre-incubation in neutralized juice for 60 min at 15 mg/kg dose, measured as volume; assay type: functional; how it was run: as §2
Canis familiaris [11] = experiment: Effect on pentagastrin-induced acid secretion in gastric fistula dogs, at 1 mg/kg, iv for 1 h; assay type: functional, Canis lupus familiaris, Stomach; how it was run: as §3
Rattus norvegicus [12] = experiment: Gastric antisecretory activity in pylorus ligated rat at a concentration of 50 mg/kg perorally, expressed as % decrease in mean titratable acid output of gastric juice in treated vs. control groups.; assay type: functional; details: route oral; how it was run: as §1
Rattus norvegicus [13] = experiment: Antisecretory activity in PLR after pre-incubation in gastric juice at pH 1.0 for 2 min at 15 mg/kg dose, measured as volume; assay type: functional; how it was run: as §2
Rattus norvegicus [14] = experiment: Antisecretory activity in PLR after pre-incubation in neutralized juice for 60 min at 15 mg/kg dose, measured as acid titreated; assay type: functional; how it was run: as §2
Rattus norvegicus [15] = experiment: Antisecretory activity in PLR after pre-incubation in gastric juice at pH 1.0 for 30 min at 15 mg/kg dose, measured as acid output; assay type: functional; how it was run: as §2
Rattus norvegicus [16] = experiment: Antisecretory activity in PLR after pre-incubation in gastric juice at pH 1.0 for 60 min at 15 mg/kg dose, measured as acid titreated; assay type: functional; how it was run: as §2
Rattus norvegicus [17] = experiment: Antisecretory activity in PLR after preincubation in gastric juice at pH 1.0 for 60 min at 15 mg/kg dose, measured as volume; assay type: functional; how it was run: as §2
Rattus norvegicus [18] = experiment: Antisecretory activity in PLR after pre-incubation in neutralized juice for 60 min at 15 mg/kg dose, measured as acid output; assay type: functional; how it was run: as §2
Rattus norvegicus [19] = experiment: Effect of intraduodenal administration of compound on acid secretion inhibition in the PLR; Value ranges from 0.8-4.8; assay type: functional
Rattus norvegicus [20] = experiment: Effect of peroral administration of compound on acid secretion inhibition in the PLR; Value ranges from 4.7-14.9; assay type: functional
How it was run: (§5)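 Rats (male Carworth Farms, 270–360 g) fasted 18 h; compound in PEG 200 by gavage 1 h before pylorus ligation under ether, six per group. Gastric contents collected 2 h post-ligation; pH, volume, titre (NaOH to pH 7.4) measured, output = volume × titre.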

Canis familiaris [21] = experiment: Effect on pentagastrin-induced acid secretion in gastric fistula dogs, at 1 mg/kg, iv for 3 h; assay type: functional, Canis lupus familiaris, Stomach; how it was run: as §3
Rattus norvegicus [22] = experiment: Effect of peroral administration of compound on acid secretion inhibition in the PLR; NS means no significant dose response.; assay type: functional, organism-based; how it was run: as §5
Rattus norvegicus [23] = experiment: Antisecretory activity in PLR after preincubation in gastric juice at pH 1.0 for 2 min at 15 mg/kg dose, measured as acid titreated; assay type: functional; how it was run: as §2

In the case of `CCN1CCCC(NC2c3ccccc3Oc3ccccc32)C1` (stereo unspecified), the “Delta pH” value (Rattus norvegicus [1]) was 5.6, the Acid output (Rattus norvegicus [2]) was 191 u equiv 2hr-1 and the Acid output (Canis familiaris [3]) was 2.46 u equiv hr-1. For the same compound, the Change (Canis familiaris [3]) was -80%, the ED50 (Rattus norvegicus [4]) was 3.8 mg/kg and the Acid output (Rattus norvegicus [5]) was 324 u equiv 2hr-1. It also gave an Acid titer (Rattus norvegicus [6]) of 62 m equiv l-1, an ED50 (Rattus norvegicus [7]) of 2.3 mg/kg and an ED50 (Rattus norvegicus [8]) of 1.2 mg/kg. The Volume (Rattus norvegicus [9]) was 6 mL, the Volume (Rattus norvegicus [10]) was 2.5 mL and the Acid output (Canis familiaris [11]) was 3.37 u equiv hr-1. For the same compound, the Change (Canis familiaris [11]) was -72%, the “Delta TAO” value (Rattus norvegicus [12]) was 98 and the Volume (Rattus norvegicus [13]) was 4.6 mL. The Acid titer (Rattus norvegicus [14]) was 26 m equiv l-1, the Acid output (Rattus norvegicus [15]) was 367 u equiv 2hr-1 and the Acid titer (Rattus norvegicus [16]) was 59 m equiv l-1. It also gave a Volume (Rattus norvegicus [17]) of 5.6 mL, an Acid output (Rattus norvegicus [18]) of 70 u equiv 2hr-1 and an ED50 (Rattus norvegicus [19]) of 2.3 mg/kg. The ED50 (Rattus norvegicus [20]) was 8.9 mg/kg, the Acid output (Canis familiaris [21]) was 4.6 u equiv hr-1 and the Change (Canis familiaris [21]) was -62%. For the same compound, the ED50 (Rattus norvegicus [22]) was “Not significant” and the Acid titer (Rattus norvegicus [23]) was 43 m equiv l-1.
